DENV2 CPE: DENV2-induced cell death inhibition; CPE inhibition, % at 9.99 µM; AID 651640; 350,000 compounds, 1.7% hits; DENV2-infected cells, cytopathic effect rescue, plate reader; in the data active means CPE inhibition above about 20%, passing the limit was not always enough; inconclusive means no clear call, values can overlap the other calls; tested in BHK-21 cells
E-selectin induc: induces E-selectin expression in human endothelial cells | 260,000 compounds, 0.37% hits | activation, % at 7.58 µM | P16581 | HUVEC E-selectin immunofluorescence imaging; normalized: neutral wells 0, TNF-alpha wells 100;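 active means mean E-selectin-positive cell signal at least 10% of the positive control, reached in at least 60% of replicates, without over 20% cell loss; inconclusive means no rule given, readout overlaps actives, possibly toxicity-flagged; inactive means the rest, including those meeting only one limit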
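System: HUVEC, human umbilical vein endothelial cells; quantity: 3,000 cells/well; buffer or medium: EGM-2 medium, gelatin-coated wells; dosing: single-point compound dose; detection: immunofluorescence imaging; evaluation: % PE-positive cells; benchmarks: TNF-alpha, DMSO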
FGF22 binding: shifts melting point of recombinant human FGF22. recombinant FGF22 thermal shift, SYPRO orange fluorescence; percent of sucrose octasulfate shift, DMSO zero. activity (Tm shift, normalised), % at 9.99 µM. Q9HCT0. 340,000 compounds, 1.5% hits;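 active means mean Tm shift, scaled 0 neutral to 100 positive control, at about 1.3% or above, every replicate too, limit read from the data; inconclusive means no clear call, values can overlap the other calls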
Target sequence (Q9HCT0 whole entry, looked up): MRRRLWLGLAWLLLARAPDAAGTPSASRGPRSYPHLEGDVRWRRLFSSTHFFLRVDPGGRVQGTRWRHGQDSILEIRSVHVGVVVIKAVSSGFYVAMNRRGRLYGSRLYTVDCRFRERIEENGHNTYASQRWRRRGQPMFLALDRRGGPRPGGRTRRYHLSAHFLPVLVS
CFTR F508del cor: correctors of CFTR F508del function in bronchial epithelial cells | activity (quench increase), % at 7.58 µM | CFBE cells, YFP halide quenching; stimulated with forskolin plus potentiator P3; % fluorescence drop versus neutral controls | 350,000 compounds, 0.36% hits | AID 720511;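 active means mean added fluorescence quench of at least 8% versus neutral control, with both replicates also reaching 8%; inconclusive means only one of the mean or replicate conditions met; inactive means mean below 8% and not both replicates reaching 8%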;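 further: cells transiently co-express mutant CFTR-F508del with the halide-sensitive YFP; corrector assay measuring rescue of mutant channel to the surface after 24 h compound exposure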
ERAP1 HTS inh: inhibitors of human ERAP1 aminopeptidase | inhibition, % at 10.7 µM | recombinant ERAP1, Leu-AMC fluorescence, 60 min | AID 652197 | 340,000 compounds, 0.15% hits | Q9NZ08;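 active means mean replicate inhibition of at least 30%, or all replicates individually reaching that 30% level; inactive means mean below 30% and not every replicate reaching it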
Each line names hits and unclear results; the compound was inactive in the other large screens. Hits are enriched below; roughly 3.7% of the tested compounds scored in any of these assays.

O=C(C[C@@H]1CC[C@H](NC(=O)Nc2cccc(F)c2)[C@H](CO)O1)NCC1CCCCC1	none
Cc1n[nH]c(=O)nc1N/N=C/c1ccco1	FGF22 binding 44 (no result: DENV2 CPE, E-selectin induc)
CCc1cccc(NC(=O)CCc2nc3sc4c(c3c(=O)[nH]2)CCCC4)c1	E-selectin induc 84 (no result: DENV2 CPE)
COc1ccccc1-c1cn(CC[C@H]2CC[C@H](NC(=O)C3CCC3)[C@H](CO)O2)nn1	DENV2 CPE 35
CCC(=O)Oc1cccc(C(=O)Nc2cccc(NC(=O)c3ccco3)c2)c1	E-selectin induc 38
COc1ccc(C(=O)Nc2sc3c(c2C#N)CCN(C(C)=O)C3)cc1	none (no result: E-selectin induc)
O=C(C[C@H]1C/C=C\CC[C@H](Cc2ccc(F)cc2)C(=O)O[C@@H](c2ccccc2)CNC1=O)N[C@@H](CO)Cc1ccccc1	FGF22 binding 44 (no result: DENV2 CPE)
O=c1[nH]c(SCc2ccccc2)nc2c1sc1ccccc12	FGF22 binding 43.9 (no result: E-selectin induc)
CCC1=C(OC(=O)N(CC)CC)N2C(=O)OC(=NCC3CC3)[C@]2(C)[C@H]2C1=CC[C@H]1C(=O)NC(=O)[C@H]12	DENV2 CPE 46.4
COCC(=O)Nc1ccc2c(c1)OC[C@@H](C)NC[C@H](C)[C@H](OC)CN(C)C2=O	DENV2 CPE 30 (no result: CFTR F508del cor)
C[C@H]1CCCCO[C@@H](CN(C)Cc2ccc(C(F)(F)F)cc2)[C@@H](C)CN([C@@H](C)CO)C(=O)c2cc(NC(=O)c3ccccc3)ccc2O1	DENV2 CPE 23
CCCC(=O)N1CC2(CN(C(=O)C3CCC3)C2)c2c(n(C)c3cc(OC)ccc23)[C@H]1CO	none
CCCC#Cc1cnc2c(c1)C(=O)N([C@H](C)CO)C[C@H](C)[C@@H](CN(C)Cc1ccc3c(c1)OCO3)O2	none
CC(C)NS(=O)(=O)c1ccc(OCC(=O)Nc2ccc3c(c2)OCO3)cc1	none (no result: E-selectin induc)
Cc1cc(=O)c(C(=O)O)nn1-c1ccccc1	none
C[C@@H]1CN([C@H](C)CO)C(=O)c2cccc(NC(=O)C3CCOCC3)c2O[C@@H]1CN(C)C(=O)NC1CCCCC1	none (no result: FGF22 binding)
O=C(/C=C/c1ccc(Cl)c([N+](=O)[O-])c1)Nc1cccc(NC(=O)c2ccco2)c1	FGF22 binding 45 (no result: E-selectin induc)
C[C@@H]1CN([C@H](C)CO)C(=O)c2cc(Br)cnc2O[C@@H]1CN(C)CC1CCOCC1	none (no result: E-selectin induc, ERAP1 HTS inh)
Cc1ccc(-c2ccc3c(c2)O[C@@H](CN(C)C(=O)Nc2ccc(C(F)(F)F)cc2)[C@@H](C)CN([C@H](C)CO)S3(=O)=O)cc1	none
O=C(NC(=S)Nc1nc(-c2ccccc2)cs1)c1cccnc1	FGF22 binding 43
CCCNC(=O)N(C)C[C@H]1Oc2cc(C3=CCCC3)ccc2S(=O)(=O)N([C@@H](C)CO)C[C@H]1C	none (no result: ERAP1 HTS inh)
COc1ccccc1NS(=O)(=O)c1cc(C(=O)N2CCCCCC2)ccc1C	CFTR F508del cor 18
Cc1ccc(NC(=O)COC(=O)CCn2c(C)csc2=O)c([N+](=O)[O-])c1	none
CC(C)C(=O)Nc1ccc2c(c1)C(=O)N(C)[C@@H]1CC[C@H](CC(=O)N[C@@H](C)c3ccccc3)O[C@@H]1CO2	none (no result: ERAP1 HTS inh)
Cc1noc(C)c1S(=O)(=O)Nc1ccc2c(c1)C(=O)N([C@@H](C)CO)C[C@H](C)[C@@H](CN(C)C(=O)Nc1ccc(C(F)(F)F)cc1)OCCCC[C@H](C)O2	none
O=C(c1cccnc1)N1C[C@@H]2[C@H](c3ccccc31)[C@@H](CO)N2C(=O)C1CCCCC1	DENV2 CPE 52
COc1cc2c3nnc(-c4ccc(F)cc4)c-3cn(Cc3ccc(C)cc3)c2cc1OC	none
Cc1ccc(S(=O)(=O)Nc2cccc3c2O[C@H](CN(C)S(=O)(=O)c2ccccc2)[C@@H](C)CN([C@@H](C)CO)C3=O)cc1	none
Cc1cccc(N2CCN(C(=S)c3ccccc3)CC2)c1	FGF22 binding 44 (no result: E-selectin induc)
COCC(=O)N(C)C[C@@H]1Oc2ncc(-c3cccc(OC)c3)cc2C(=O)N([C@@H](C)CO)C[C@@H]1C	none
O=C(c1ccc(F)cc1)N1CC(=O)N2[C@H](C1)[C@H](c1ccc(-c3ccccc3F)cc1)[C@@H]2CO	DENV2 CPE 25.8 (no result: FGF22 binding)
Cc1cn(-c2ccccc2)c(C)c1/C=N\Nc1nc(N2CCOCC2)nc(N2CCOCC2)n1	FGF22 binding 43.1
O=C(Cc1cccc(NC(=O)C2CCCN(C(=O)C3CCCC3)C2)c1)Nc1ccc(C(=O)N2CCOCC2)cc1 (configuration not stated)	DENV2 CPE 27.4
O=C(C[C@@H]1CC[C@H]2[C@@H](COC[C@@H](O)CN2Cc2cc(F)ccc2F)O1)NCc1ccccc1	none
CC(C)CC#Cc1cnc2c(c1)C(=O)N([C@@H](C)CO)C[C@H](C)[C@@H](CN(C)C(=O)c1ccccc1F)O2	none
CN(C)N1C(N)=C(C#N)C(c2ccccc2)C2=C1CCCC2=O (configuration not stated)	FGF22 binding 43 (no result: E-selectin induc)
CC(=O)NC1=NC(=O)/C(=C/c2cc(C)n(-c3cccc(C(=O)O)c3)c2C)S1	FGF22 binding 43 (no result: E-selectin induc)
C[C@@H]1CN([C@H](C)CO)S(=O)(=O)c2ccc(C3=CCCC3)cc2O[C@H]1CN(C)C(=O)c1ccc(F)cc1	none (no result: DENV2 CPE)
C[C@@H]1CN([C@@H](C)CO)C(=O)c2cc(NC(=O)c3ccncc3)ccc2O[C@H]1CN(C)Cc1ccc(Cl)c(Cl)c1	none
COc1cc(C(O)CO)ccc1OS(=O)(=O)O (configuration not stated)	CFTR F508del cor 10.0
CC1Cc2ccccc2N1S(=O)(=O)c1cccc(C(=O)N2CCN(c3ncccn3)CC2)c1 (configuration not stated)	CFTR F508del cor 8.5 (no result: E-selectin induc)
COc1ccc(CN2[C@@H](CO)[C@@H]3c4ccccc4NC[C@@H]32)cc1	DENV2 CPE 66
COCCNc1ncnc2c1ncn2[C@H]1CN(Cc2ccc(F)cc2)C[C@@H](CO)O1	DENV2 CPE 40
C/C=C/c1ccc([C@@H]2[C@@H](CO)N(C(C)=O)[C@@H]2CN(C)C(=O)CN(C)C)cc1	none (no result: FGF22 binding, ERAP1 HTS inh)
CCc1nn(CC(=O)NCCCN2CCOCC2)c(=O)c2cc3sccc3n12	none (no result: E-selectin induc)
O=C(CNS(=O)(=O)N1CCOCC1)N/N=C/c1cccnc1	FGF22 binding 44
CO[C@@H]1CN(C)C(=O)c2cc(NC(=O)c3ccccc3)ccc2OC[C@H](C)N(C(=O)C2CC2)C[C@@H]1C	DENV2 CPE 95
COc1ccc2c3c([nH]c2c1)[C@@H](CO)N(C(C)=O)CC31CN(C(=O)c2ccc3c(c2)OCO3)C1	none
CCCCNC(=O)C1(C)CCN1C(=O)c1cncc(Br)c1 (configuration not stated)	DENV2 CPE 86.1
COc1ccc([Si](C)(C)[C@H]2[C@H](CCO)O[C@@]3(C(=O)N(Cc4ccccc4)c4ccc(N5CCOC5=O)cc43)[C@@H]2C)cc1	DENV2 CPE 20 (no result: E-selectin induc)
O=C(Nc1nc(-c2ccccn2)cs1)c1ccc(F)c(S(=O)(=O)N2CCOCC2)c1	CFTR F508del cor 22.5 (no result: E-selectin induc)
Cc1nn(-c2ccc(C(=O)OC(C)C)cc2)c(C)c1[N+](=O)[O-]	none
CC(C)(C)OC(=O)NOCC(=O)N(Cc1ccccc1)CC(O)COc1ccccc1 (configuration not stated)	DENV2 CPE inconclusive
COc1ccc(S(=O)(=O)N(C)C[C@@H]2Oc3ccc(N(C)C)cc3CC(=O)N([C@H](C)CO)C[C@H]2C)cc1	DENV2 CPE 30
C[C@@H]1CN([C@@H](C)CO)C(=O)c2cc(C#Cc3ccccc3)cnc2O[C@@H]1CN(C)C(=O)C1CC1	none
C=CCN1C(=O)C(CC(=O)Nc2ccccc2)N(Cc2ccccn2)C1=S (configuration not stated)	FGF22 binding 44
O=C1CN(S(=O)(=O)Cc2ccccc2)C[C@@H]2[C@@H](c3ccc(C#CCC4CCCC4)cc3)[C@@H](CO)N12	none (no result: E-selectin induc, FGF22 binding)

Bioassay records (PubChem)
